Calls of active or inactive are those of the source. The rule behind the calls is not given here. Square brackets hold non-standard residues; d marks the D form. Peptide text beside a SMILES is read from it. Hyp = O=C(O)[C@@H]1C[C@@H](O)CN1; Ahx = NCCCCCC(=O)O
Key:
[1] = system: MCF7; assay: Downregulation of CCND1 gene expression in human MCF7 cells at 10 uM incubated for 6 hrs by RT-qPCR analysis; format: functional, cell-based
How it was run: (§1)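 Cells treated with peptide (10 μM) for 6 h; c-Myc, N-myc and CCND1 mRNA measured by RT-qPCR. Three biological repeats.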

[2] = system: MDA-MB-231; assay: Downregulation of CCND1 gene expression in human MDA-MB-231 cells at 10 uM incubated for 6 hrs by RT-qPCR analysis; format: functional, cell-based; how it was run: as §1
[3] = Downregulation of BRD4 protein expression in human MCF7 cells assessed as fold change in remaining BRD4 level at 10 uM incubated for 24 hrs by immunoblotting analysis (reference value: 1); format: functional
How it was run: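 Cells treated with peptide (10 μM) for 24 h. Lysates in Tris/NaCl/EDTA/1% Triton X-100, run on 10% SDS-PAGE and immunoblotted with ECL detection. β-actin as loading control. Three repeats, quantified against untreated cells.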

[4] = system: Mus musculus; assay: Downregulation of N-myc mRNA expression in BALB/c mouse tumor xenografted with human MCF7 cells at 25 mg/kg, ip administered every 2 days by RT-qPCR analysis; format: functional, organism-based
[5] = system: Mus musculus; assay: Downregulation of CCND1 mRNA expression in BALB/c mouse tumor xenografted with human MCF7 cells at 25 mg/kg, ip administered every 2 days by RT-qPCR analysis; format: functional, organism-based
[6] = system: Mus musculus; assay: Downregulation of c-Myc mRNA expression in BALB/c mouse tumor xenografted with human MDA-MB-231 cells at 25 mg/kg, ip administered every 2 days by RT-qPCR analysis; format: functional, organism-based
How it was run: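 Female BALB/c nude mice (4–6 weeks) implanted subcutaneously with 5 × 10^6 cells in PBS. For MCF7 grafts, estrogen (E2, 10–2 M) is brushed on every 2 days. Treatment starts at ~50 mm3 after randomization, with peptide in normal saline ip every 2 days. Tumour mRNA is measured by RT-qPCR.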

[7] = system: Mus musculus; assay: Downregulation of JMJD6 mRNA expression in BALB/c mouse tumor xenografted with human MCF7 cells at 25 mg/kg, ip administered every 2 days by RT-qPCR analysis; format: functional, organism-based
[8] = system: MCF7; assay: Antitumor activity against human MCF7 cells xenografted in BALB/c nude mouse assessed as reduction in tumor weight at 12.5 mg/kg, ip administered every 2 days in presence of 50 mg/kg JQ1; format: functional, organism-based
How it was run: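 Female BALB/c nude mice given 5 × 10^6 cells sc (MCF7 mice with E2 10^-2 M every 2 days), randomised at ~50 mm3. Peptide 12.5 mg/kg ip (saline) every 2 days, plus JQ1 50 mg/kg ip (DMSO/10% HPBCD 1:10) every 2 days or iJMJD6 12.5 mg/kg ip (DMSO/PBS 1:20). Caliper volume every 2 days; tumours weighed at the end.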

[9] = Toxicity in BALB/c mouse xenografted with human MCF7 cells assessed as change in heart weight at 12.5 mg/kg, ip administered every 2 days in presence of 50 mg/kg JQ1; format: organism-based; conditions: in vivo, 48 h
[10] = Toxicity in BALB/c mouse xenografted with human MCF7 cells assessed as change in kidney weight at 12.5 mg/kg, ip administered every 2 days in presence of 50 mg/kg JQ1; format: organism-based; conditions: in vivo, 48 h
[11] = system: MCF7; assay: Antiproliferative activity against human MCF7 cells at 10 uM incubated for 1 week in presence of JMJD6 inhibitor by CellTiter 96 Aqueous One Solution based assay; format: functional, cell-based; conditions: time 1.0 weeks
How it was run: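 Cells seeded at 2 × 10^3/well and treated with peptide (10 μM) alone or combined with JQ1 (5 μM), iJMJD6 (10 μM) or ICI (2.5 μM), as the line states. Viability read by MTS reagent, 1 h at 37 °C, A490. Three biological repeats.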

[12] = system: MCF7; assay: Inhibition of cell migration in human MCF7 cells at 10 uM incubated for 24 hrs in presence of JMJD6 inhibitor by inverted microscopic analysis; format: functional, cell-based
How it was run: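 Cells are seeded at 5 × 10^5/well and scratched at 80–90% confluence. They are kept in serum-free medium with peptide (10 μM); partner agents are JQ1 5 μM, iJMJD6 10 μM, or ICI 2.5 μM. Wound area is imaged by inverted microscope at 0 and 12 or 24 h. Wound closure % = (A0−A1)/A0 × 100. Three biological repeats.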

[13] = system: MDA-MB-231; assay: Inhibition of colony formation in human MDA-MB-231 cells at 10 uM incubated for 2 weeks in presence of JMJD6 inhibitor by crystal violet staining based assay; format: functional, cell-based
How it was run: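 Cells are seeded at 1 × 10^3/well and treated with peptide (10 μM) for 2 weeks, alone or with JQ1 5 μM, iJMJD6 10 μM, ICI 2.5 μM, or tamoxifen 3 μM (tamoxifen-resistant lines). Colonies are stained with crystal violet, dissolved in 10% acetic acid, and read at 590 nm. Three biological repeats.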

[14] = system: T47D; assay: Antiproliferative activity against human T47D cells at 10 uM incubated for 1 week in presence of fulvestrant by CellTiter 96 Aqueous One Solution based assay; format: functional, cell-based; conditions: time 1.0 weeks
[15] = system: MCF7; assay: Antitumor activity against human MCF7 cells xenografted in BALB/c nude mouse assessed as reduction in tumor weight at 12.5 mg/kg, ip administered every 2 days in presence of 2.5 mg/kg fulvestrant; format: functional, organism-based
How it was run: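 MCF7 xenografts in female BALB/c nude mice on E2 (10^-2 M, every 2 days), randomised at ~50 mm3. Peptide 12.5 mg/kg ip every 2 days with fulvestrant 2.5 mg/kg sc (DMSO/corn oil 1:10) every 6 days. Caliper volume (1/2 × L × W²); tumours weighed at the end.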

[16] = Toxicity in BALB/c mouse xenografted with human MCF7 cells assessed as change in body weight at 2.5 mg/kg, ip administered every 2 days in presence of 12.5 mg/kg fulvestrant; format: organism-based; conditions: in vivo, 48 h
[17] = Downregulation of c-Myc protein expression in BALB/c mouse tumor xenografted with human MDA-MB-231 cells assessed as fold change in remaining c-Myc level at 25 mg/kg, ip administered every 2 days by immunoblotting analysis; format: functional
How it was run: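 Female BALB/c nude mice (4–6 weeks) carry subcutaneous MCF7 or MDA-MB-231 grafts (5 × 10^6 cells). MCF7 mice are brushed with E2 (10–2 M) every 2 days. Dosing starts at ~50 mm3: peptide in normal saline, ip every 2 days. Tumour lysates are immunoblotted with β-actin as loading control; repeated three times.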

[18] = Downregulation of CCND1 protein expression in BALB/c mouse tumor xenografted with human MDA-MB-231 cells assessed as fold change in remaining CCND1 level at 25 mg/kg, ip administered every 2 days by immunoblotting analysis; format: functional
How it was run: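 Tumours taken from xenograft mice dosed with peptide at 25 mg/kg ip every 2 days. […] Three repeats.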

Row | Compound | Activity [1] | Activity [2] | fold change (FC) [3] | Activity [4] | Activity [5] | Activity [6] | Activity [7] | Activity [8] | Activity [9] | Activity [10] | Activity [11] | inhibition [12] | inhibition [13] | Activity [14] | Activity [15] | Activity [16] | fold change (FC) [17] | fold change (FC) [18]
1 | CC[C@H](C)[C@H](NC(=O)[C@H](Cc1ccc(O)cc1)NC(=O)[C@@H]1C[C@@H](O)CN1C(=O)[C@H](C)NC(=O)[C@@H](NC(=O)CCCCCNC(=O)[C@H](CCC(=O)O)NC(=O)CNC(=O)[C@H](CS)NC(=O)[C@H](CCCCN)NC(=O)[C@H](Cc1ccccc1)NC(=O)[C@H](CCCCN)NC(=O)[C@H](CCC(N)=O)NC(=O)[C@H](CC(N)=O)NC(=O)[C@H](CCCNC(=N)N)NC(=O)[C@H](CCCNC(=N)N)NC(=O)[C@H](CCCNC(=N)N)NC(=O)[C@H](CCCNC(=N)N)NC(=O)[C@H](CCC(N)=O)NC(=O)[C@H](CCCNC(=N)N)NC(=O)[C@H](CCCNC(=N)N)NC(=O)[C@H](CCCCN)NC(=O)[C@H](CCCCN)NC(=O)[C@H](CCCNC(=N)N)NC(=O)CNC(=O)[C@@H](N)Cc1ccc(O)cc1)[C@@H](C)CC)C(=O)O (H-YGRKKRRQRRRRNQKFKCGE[Ahx]IA[Hyp]YI-OH) | Active | Active | 0.63 | Active | Active | Active | inactive | Active | Non-Toxic | Non-Toxic | Active | Active | Active | Active | Active | Non-Toxic | 0.44 | 0.08
2 | H-YGRKKRRQRRRRNQKFKCGE-OH | Active | Active | 1.14 | Active | Active | Active | inactive | Active | Non-Toxic | Non-Toxic | Active | Active | Active | Active | Active | Non-Toxic | 0.22 | 0.28

— ChEMBL document CHEMBL5543129, “Peptide Inhibitor Targeting the Extraterminal Domain in BRD4 Potently Suppresses Breast Cancer Both In Vitro and In Vivo” (J Med Chem, 2024)
